Results as given in ChEMBL document CHEMBL1139875, “Discovery of 4-aminobutyric acid derivatives possessing anticonvulsant and antinociceptive activities: a hybrid pharmacophore approach” (2007).
Activity calls are given as the source filed them. No cut-off for these calls is given here.

What was measured:
[1] = test system: Mus musculus; assay: Anticonvulsant activity in Swiss Albino mouse at 300 mg/kg, ip after 0.5 hr by MES test; type: functional, organism-based; design: dose 300 mg/kg
Summary of the method: (§1)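 Mice (Swiss, 20-25 g) given i.p. doses of 30, 100 and 300 mg/kg under ADD program protocols, three per group, examined at 0.5 and 4 h in MES, scPTZ, scSTY or scPIC seizure tests. Value is the minimum dose protecting half or more of the mice.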

[2] = test system: Mus musculus; assay: Anticonvulsant activity in Swiss Albino mouse at 300 mg/kg, ip after 4 hrs by MES test; type: functional, organism-based; design: dose 300 mg/kg; summary of the method: as §1
[3] = test system: Mus musculus; assay: Anticonvulsant activity in Swiss Albino mouse at 300 mg/kg, ip after 0.5 hr by scPTZ test; type: functional, organism-based; design: dose 300 mg/kg; summary of the method: as §1
[4] = test system: Mus musculus; assay: Anticonvulsant activity in Swiss Albino mouse at 300 mg/kg, ip after 0.5 hr by scSTY test; type: functional, organism-based; design: dose 300 mg/kg; summary of the method: as §1
[5] = test system: Mus musculus; assay: Anticonvulsant activity in Swiss Albino mouse at 300 mg/kg, ip after 4 hrs by scSTY test; type: functional, organism-based; design: dose 300 mg/kg; summary of the method: as §1
[6] = test system: Mus musculus; assay: Anticonvulsant activity in Swiss Albino mouse at 300 mg/kg, ip after 0.5 hr by scPIC test; type: functional, organism-based; design: dose 300 mg/kg; summary of the method: as §1
[7] = test system: Mus musculus; assay: Anticonvulsant activity in Swiss Albino mouse at 300 mg/kg, ip after 4 hrs by scPIC test; type: functional, organism-based; design: dose 300 mg/kg; summary of the method: as §1
[8] = test system: Mus musculus; assay: Neurotoxicity in Swiss Albino mouse at 300 mg/kg, ip after 0.5 hr by rotarod test; type: functional, organism-based; design: dose 300 mg/kg
Summary of the method: (§2)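 Swiss mice (20-25 g) are trained on an accelerating rotorod (10 rpm, 3.2 cm rod), then injected i.p. at 30, 100 or 300 mg/kg, with three per group. Neurotoxicity means failure to keep equilibrium for at least 1 min in each of three trials, checked at 0.5 and 4 h. The value reported is the minimum dose affecting half or more of the mice.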

[9] = test system: Mus musculus; assay: Neurotoxicity in Swiss Albino mouse at 300 mg/kg, ip after 4 hrs by rotarod test; type: functional, organism-based; design: dose 300 mg/kg; summary of the method: as §2
[10] = test system: Mus musculus; assay: Analgesic activity in Swiss Albino mouse assessed as number of acetic acid-induced writhing per 30 min after 100 mg/kg, ip; type: functional
Summary of the method: (§3)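 Mice in groups of six dosed i.p. at 100 mg/kg, controls receiving 30% v/v PEG 400 in water. Writhing induced by i.p. 0.1 mL of 3% v/v acetic acid 1 h after drug. Writhes (abdominal stretch with at least one hind limb extended) counted over 30 min; % inhibition calculated. Mean ± SEM, Student's t test.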

[11] = test system: Mus musculus; assay: Analgesic activity in Swiss Albino mouse assessed as inhibition of acetic acid-induced writhing responses at 100 mg/kg, ip; type: functional; conditions: for inhibition in vivo at 100 mg/kg: route intraperitoneal; summary of the method: as §3
[12] = test system: Rattus norvegicus; assay: Anti-dynamic allodynia effect in Sprague-Dawley rat SNL model assessed as latency to paw withdrawal 100 mg/kg, ip after 0.5 hr; type: functional; conditions: route intraperitoneal
Summary of the method: (§4)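 Left L5 spinal nerve ligation rats, tested preoperatively and 9 days postoperatively, then given 100 mg/kg i.p. (vehicle 30% v/v PEG 400 in water). After 10 min acclimatization, plantar surface of affected paw stroked mildly with a cotton-bud; paw lift response recorded. n = 4; retested 0.5-2.5 h post-dose.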

[13] = test system: Rattus norvegicus; assay: Anti-dynamic allodynia effect in Sprague-Dawley rat SNL model assessed as latency to paw withdrawal 100 mg/kg, ip after 1 hr; type: functional; conditions: route intraperitoneal; summary of the method: as §4
[14] = test system: Rattus norvegicus; assay: Anti-dynamic allodynia effect in Sprague-Dawley rat SNL model assessed as latency to paw withdrawal 100 mg/kg, ip after 1.5 hrs; type: functional; conditions: route intraperitoneal; summary of the method: as §4
[15] = test system: Rattus norvegicus; assay: Anti-dynamic allodynia effect in Sprague-Dawley rat SNL model assessed as latency to paw withdrawal 100 mg/kg, ip after 2 hrs; type: functional; conditions: route intraperitoneal; summary of the method: as §4
[16] = test system: Rattus norvegicus; assay: Anti-dynamic allodynia effect in Sprague-Dawley rat SNL model assessed as latency to paw withdrawal 100 mg/kg, ip after 2.5 hrs; type: functional; conditions: route intraperitoneal; summary of the method: as §4
[17] = test system: Rattus norvegicus; assay: Antihyperalgesic effects in Sprague-Dawley rat CCI model assessed as duration of paw withdrawal at 100 mg/kg, ip after 0.5 hr; type: functional; conditions: route intraperitoneal
[18] = test system: Rattus norvegicus; assay: Antihyperalgesic effects in Sprague-Dawley rat CCI model assessed as duration of paw withdrawal at 100 mg/kg, ip after 1 hr; type: functional; conditions: route intraperitoneal
[19] = test system: Rattus norvegicus; assay: Antihyperalgesic effects in Sprague-Dawley rat CCI model assessed as duration of paw withdrawal at 100 mg/kg, ip after 1.5 hrs; type: functional; conditions: route intraperitoneal
[20] = test system: Rattus norvegicus; assay: Antihyperalgesic effects in Sprague-Dawley rat CCI model assessed as duration of paw withdrawal at 100 mg/kg, ip after 2 hrs; type: functional; conditions: route intraperitoneal
[21] = test system: Rattus norvegicus; assay: Antihyperalgesic effects in Sprague-Dawley rat CCI model assessed as duration of paw withdrawal at 100 mg/kg, ip after 2.5 hrs; type: functional; conditions: route intraperitoneal
[22] = test system: Rattus norvegicus; assay: Effect on spontaneous pain in Sprague-Dawley rat SNL model assessed as duration of paw withdrawal at 100 mg/kg, ip after 0.5 hr; type: functional; conditions: route intraperitoneal
Summary of the method: (§5)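 Rats underwent left L5 spinal nerve ligation (Kim and Chung) under i.p. pentobarbital (65 mg/kg). Spontaneous pain is recorded for 5 min after 10 min acclimatization, as cumulative duration the ipsilateral paw is lifted, excluding locomotor lifts. Dosing is 100 mg/kg i.p. in 30% v/v PEG 400/water, with testing at 0.5–2.5 h. Four rats, mean ± SEM versus predrug, one-way ANOVA with Bonferroni.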

[23] = test system: Rattus norvegicus; assay: Effect on spontaneous pain in Sprague-Dawley rat SNL model assessed as duration of paw withdrawal at 100 mg/kg, ip after 1 hr; type: functional; conditions: route intraperitoneal; summary of the method: as §5
[24] = test system: Rattus norvegicus; assay: Effect on spontaneous pain in Sprague-Dawley rat SNL model assessed as duration of paw withdrawal at 100 mg/kg, ip after 1.5 hrs; type: functional; conditions: route intraperitoneal; summary of the method: as §5
[25] = test system: Rattus norvegicus; assay: Effect on spontaneous pain in Sprague-Dawley rat SNL model assessed as duration of paw withdrawal at 100 mg/kg, ip after 2 hrs; type: functional; conditions: route intraperitoneal; summary of the method: as §5
[26] = test system: Rattus norvegicus; assay: Effect on spontaneous pain in Sprague-Dawley rat SNL model assessed as duration of paw withdrawal at 100 mg/kg, ip after 2.5 hrs; type: functional; conditions: route intraperitoneal; summary of the method: as §5
[27] = test system: Rattus norvegicus; assay: Antihyperalgesic effects in Sprague-Dawley rat SNL model assessed as duration of paw withdrawal at 100 mg/kg, ip after 0.5 hr, ip; type: functional; conditions: route intraperitoneal
Summary of the method: (§6)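 L5 SNL rats (n = 4), dosed 100 mg/kg i.p. (vehicle 30% v/v PEG 400 in water). Pin-prick to midplantar ipsilateral left hindpaw; withdrawal duration, mean of three responses; ≥2 s defined abnormal. Mean ± SEM; one-way ANOVA with Bonferroni versus predrug.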

[28] = test system: Rattus norvegicus; assay: Antihyperalgesic effects in Sprague-Dawley rat SNL model assessed as duration of paw withdrawal at 100 mg/kg, ip after 1 hr, ip; type: functional; conditions: route intraperitoneal; summary of the method: as §6
[29] = test system: Rattus norvegicus; assay: Antihyperalgesic effects in Sprague-Dawley rat SNL model assessed as duration of paw withdrawal at 100 mg/kg, ip after 1.5 hrs, ip; type: functional; conditions: route intraperitoneal; summary of the method: as §6
[30] = test system: Rattus norvegicus; assay: Antihyperalgesic effects in Sprague-Dawley rat SNL model assessed as duration of paw withdrawal at 100 mg/kg, ip after 2 hrs, ip; type: functional; conditions: route intraperitoneal; summary of the method: as §6
[31] = test system: Rattus norvegicus; assay: Antihyperalgesic effects in Sprague-Dawley rat SNL model assessed as duration of paw withdrawal at 100 mg/kg, ip after 2.5 hrs, ip; type: functional; conditions: route intraperitoneal; summary of the method: as §6

With `CCC1(C)CC(=O)NC1=O` (stereo not drawn) the Activity [1] was “inactive”, the Activity [2] was “inactive” and the Activity [3] was “Active”. The Activity [4] was “inactive”, the Activity [5] was “inactive” and the Activity [6] was “inactive”. For the same compound, the Activity [7] was “inactive”, the Activity [8] was “inactive” and the Activity [9] was “inactive”. The Activity [10] was “inactive” and the Activity [11] was “inactive”.
`O=C(O)CCCNC(=O)NN=C1CCCCC1` was tested, and the Activity [1] was “inactive”, the Activity [2] was “inactive” and the Activity [3] was “Active”. For the same compound, the Activity [4] was “inactive”, the Activity [5] was “inactive” and the Activity [6] was “Active”. The Activity [7] was “inactive”, the Activity [8] was “inactive” and the Activity [9] was “inactive”. The Activity ([10]; route intraperitoneal) was 32, the inhibition in vivo at 100 mg/kg [11] was 82% and the Activity [12] was 5.2 s. For the same compound, the Activity [13] was 5.6 s, the Activity [14] was 1.8 s and the Activity [15] was 0.2 s. It also gave an Activity [16] of 0.24 s, an Activity [17] of 20.3 s and an Activity [18] of 24.8 s. The Activity [19] was 4.8 s, the Activity [20] was 5.2 s and the Activity [21] was 7 s. It also gave an Activity [22] of 21.2 s, an Activity [23] of 20.2 s and an Activity [24] of 10.8 s. For the same compound, the Activity [25] was 10.6 s, the Activity [26] was 10.8 s and the Activity [27] was 14.7 s. It also gave an Activity [28] of 19.7 s, an Activity [29] of 15.6 s and an Activity [30] of 11.3 s. The Activity [31] was 12.8 s.
`C/C(=N\NC(=O)NCCCC(=O)O)c1ccc([N+](=O)[O-])cc1` was tested, and the Activity [1] was “inactive”, the Activity [2] was “inactive” and the Activity [3] was “inactive”. The Activity [4] was “inactive”, the Activity [5] was “inactive” and the Activity [6] was “inactive”. The Activity [7] was “inactive”, the Activity [8] was “inactive” and the Activity [9] was “inactive”. The Activity ([10]; route intraperitoneal) was 61 and the inhibition in vivo at 100 mg/kg [11] was 67%.
